One may read the IC50 as the concentration that inhibits the measured activity by half. The low end stands for higher potency, the high end for lower potency. In general, IC90 refers to the concentration needed for an effect of 90%. A high value points to weaker potency. For orientation: MIC means the lowest concentration found to suppress growth.

Here are results for five molecules from ChEMBL document CHEMBL4130482, “Synthesis and Antimicrobial Evaluation of Fire Ant Venom Alkaloid Based 2-Methyl-6-alkyl-Δ1,6-piperideines” (J Nat Prod, 2017).

The test system of one data set is Trypanosoma brucei. As to the kind of experiment: Antitrypanosomal activity against trypomastigote form of Trypanosoma brucei after 72 hrs by Alamar blue assay. It counts as functional, organism-based. The method, boiled down: (§1)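 Alamar Blue viability assay on L. donovani promastigotes, axenic amastigotes, THP1-cell amastigotes, and T. brucei trypomastigotes. Organisms at 2 × 10^6 cells/mL were exposed to serially diluted compounds for 72 h at 26 °C. IC50 and IC90 were determined. Test compounds were run up to 10 μg/mL. Values are means with standard deviations from two independent experiments, each in duplicate.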

For another data set, the system named is THP-1. The data set is described as follows: (§2) Cytotoxicity against human THP1 cells. To be noted: Homo sapiens, THP-1. The data set is classed as cell-based. The method, boiled down:
(§3)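 Human THP-1 cells were exposed to test compounds at up to 10 μg/mL. Values are from two independent experiments, each with two replicates.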

The nature of data set [1]: as §2. It counts as cell-based, THP-1. To be noted: human, THP-1 cells. The method, boiled down: as §3
Data set [2] deals with Leishmania donovani. As to the kind of experiment: Antileishmanial activity against […] amastigote form of Leishmania donovani after 72 hrs by Alamar blue assay. The data set is classed as functional, organism-based. The method, boiled down: as §1
On the technique in general: Alamar Blue is a resazurin reagent that responds to reducing activity.

The test system of data set [3] is Candida albicans. As to the kind of experiment: Antimicrobial activity against Candida albicans ATCC 90028 after 48 hrs by CLSI method. It counts as functional, organism-based. The method, boiled down:
(§4)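 Antifungal susceptibility was tested by a modified CLSI (formerly NCCLS) broth method. Strains were C. neoformans ATCC 90113, C. albicans ATCC 90028, and A. fumigatus ATCC 204305, obtained from ATCC. Amphotericin B served as the positive control.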

The test system of a further data set is Cryptococcus neoformans. The data set is described as follows: Antimicrobial activity against Cryptococcus neoformans ATCC 90113 after 72 hrs by CLSI method. The data set is classed as functional, organism-based. Conditions: ATCC 90113, 72 h. In outline:
as §4

Data set [4] deals with Enterococcus faecium. The data set is described as follows: Antimicrobial activity against vancomycin-resistant Enterococcus faecium ATCC 700221 at 2 ug/ml by CLSI method. It counts as functional, organism-based.
Data set [5] concerns Leishmania donovani. As to the kind of experiment: Antileishmanial activity against amastigote form of Leishmania donovani infected in human THP1 cells after 72 hrs by Alamar blue assay. It counts as functional, organism-based. To be noted: THP-1, 72 h. The method, boiled down: as §1
For data set [6], the system named is Leishmania donovani. The data set is described as follows: Antileishmanial activity against promastigote form of Leishmania donovani after 72 hrs by Alamar blue assay. The data set is classed as functional, organism-based. The method, boiled down:
as §1

The subject of a further data set is Staphylococcus aureus. The data set is described as follows: Antimicrobial activity against methicillin-resistant Staphylococcus aureus ATCC 1708 at 20 ug/ml by CLSI method. It counts as functional, organism-based.
The test system of the next data set is Escherichia coli. The data set is described as follows: Antimicrobial activity against Escherichia coli ATCC 2452 at 20 ug/ml by CLSI method. It counts as functional, organism-based.
The test system of another data set is Pseudomonas aeruginosa. As to the kind of experiment: Antimicrobial activity against Pseudomonas aeruginosa ATCC 2108 at 20 ug/ml by CLSI method. The data set is classed as functional, organism-based.
For data set [7], the system named is Enterococcus faecium. The data set is described as follows: Antimicrobial activity against vancomycin-resistant Enterococcus faecium ATCC 700221 at 20 ug/ml by CLSI method. The data set is classed as functional, organism-based.
The test system of the next data set is Aspergillus fumigatus. The data set is described as follows: Antimicrobial activity against Aspergillus fumigatus ATCC 204305 at 20 ug/ml after 48 hrs by CLSI method. The data set is classed as functional, organism-based.
Data set [8] deals with Candida albicans. The data set is described as follows: Antimicrobial activity against Candida albicans ATCC 90028 at 20 ug/ml after 48 hrs by CLSI method. The data set is classed as functional, organism-based.
Data set [9] relates to Enterococcus faecium. The data set is described as follows: Antimicrobial activity against vancomycin-resistant Enterococcus faecium ATCC 700221 by CLSI method. The data set is classed as functional, organism-based. The method, boiled down: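 VRE E. faecium ATCC 700221 strain, tested by a modified CLSI susceptibility method. Methicillin and vancomycin served as positive controls. The read-outs were 50% growth inhibition (IC50) and minimum inhibitory concentration (MIC).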

The structures appear in SMILES notation. In brackets after ≈: the same amount, converted by molar mass. Activity calls are given as the source filed them. The rule behind the calls is not given here.

In the data set with Trypanosoma brucei, `NCCCC(N)(C(=O)O)C(F)F` (configuration not stated) [EFLORNITHINE] returned an IC50 of 6.1 µg/mL (≈ 33.5 µM) and an IC90 of 12.1 µg/mL (≈ 66.4 µM).

On to `C[C@@H]1[C@H](O)[C@@H](C)/C=C/C=C/C=C/C=C/C=C/C=C/C=C/[C@H](O[C@@H]2O[C@H](C)[C@@H](O)[C@H](N)[C@@H]2O)C[C@@H]2O[C@](O)(C[C@@H](O)C[C@@H](O)[C@H](O)CC[C@@H](O)C[C@@H](O)CC(=O)O[C@H]1C)C[C@H](O)[C@H]2C(=O)O` [AMPHOTERICIN B], for which the IC50 was over 2 µg/mL in the data set with THP-1; 0.9 µg/mL (≈ 0.974 µM) in the data set on Leishmania donovani [2]; under 0.1 µg/mL in the data set with Candida albicans [3] (ATCC 90028, 48 h); under 0.1 µg/mL in the data set with Cryptococcus neoformans; 0.2 µg/mL (≈ 0.216 µM) in the data set on Leishmania donovani [5]; 0.2 µg/mL (≈ 0.216 µM) in the data set on Leishmania donovani [6]. The IC90 in data set [1] is over 2 µg/mL; in the data set on Leishmania donovani [2], 1.4 µg/mL (≈ 1.52 µM); in the data set with Leishmania donovani [5], 0.4 µg/mL (≈ 0.433 µM); with Leishmania donovani [6] it was 0.5 µg/mL (≈ 0.541 µM). The MIC stood at 0.1 µg/mL (≈ 0.108 µM) in the data set with Candida albicans [3] (ATCC 90028, 48 h) and 0.1 µg/mL (≈ 0.108 µM) against Cryptococcus neoformans. For the same molecule, the outcome with Enterococcus faecium [4] was inactive.

As for `CCCCCCCCCCCCCCCCC1=NC(C)CCC1` (configuration not stated), the outcome in the data set on Staphylococcus aureus, with Escherichia coli, in the data set on Pseudomonas aeruginosa, in the data set on Enterococcus faecium [7], in the data set with Aspergillus fumigatus and with Candida albicans [8] was inactive. In addition, the IC50 is over 10 µg/mL in the data set with THP-1; over 10 µg/mL with Leishmania donovani [2]; 9.9 µg/mL (≈ 30.8 µM) in the data set with Cryptococcus neoformans; 3.5 µg/mL (≈ 10.9 µM) in the data set on Trypanosoma brucei; over 10 µg/mL in the data set on Leishmania donovani [5]; 5 µg/mL (≈ 15.5 µM) with Leishmania donovani [6]. The IC90 is over 10 µg/mL in data set [1]; over 10 µg/mL in the data set with Leishmania donovani [2]; 6.5 µg/mL (≈ 20.2 µM) with Trypanosoma brucei; over 10 µg/mL in the data set on Leishmania donovani [5]; 8.3 µg/mL (≈ 25.8 µM) in the data set on Leishmania donovani [6]. This molecule also had an MIC against Cryptococcus neoformans of 20 µg/mL (≈ 62.2 µM).

In the case of `CCCCCCCCCCCCCCCC1=NC(C)CCC1` (configuration not stated), the outcome in the data set on Staphylococcus aureus, in the data set with Escherichia coli, with Pseudomonas aeruginosa and with Aspergillus fumigatus was inactive. Besides, the IC50 is over 10 µg/mL in the data set with THP-1; over 10 µg/mL in the data set on Leishmania donovani [2]; 12.4 µg/mL (≈ 40.3 µM) in the data set on Candida albicans [3] (ATCC 90028, 48 h); 6.6 µg/mL (≈ 21.5 µM) in the data set on Cryptococcus neoformans; 2.7 µg/mL (≈ 8.78 µM) with Trypanosoma brucei; 3.1 µg/mL (≈ 10.1 µM) in the data set with Leishmania donovani [5]. In addition, the IC50 stood at 5.7 µg/mL (≈ 18.5 µM) in the data set with Leishmania donovani [6] and 19.4 µg/mL (≈ 63.1 µM) with Enterococcus faecium [9]. In addition, the IC90 in [1] was over 10 µg/mL; in the data set on Leishmania donovani [2], over 10 µg/mL; in the data set on Trypanosoma brucei, 3.6 µg/mL (≈ 11.7 µM); in the data set with Leishmania donovani [5], over 10 µg/mL; in the data set on Leishmania donovani [6], 7.9 µg/mL (≈ 25.7 µM). Further, the MIC is 20 µg/mL (≈ 65 µM) against Candida albicans [3] (ATCC 90028, 48 h); 10 µg/mL (≈ 32.5 µM) in the data set on Cryptococcus neoformans; 20 µg/mL (≈ 65 µM) in the data set with Enterococcus faecium [9].

Turning to `CCCCCCCCCCCCCCC1=NC(C)CCC1` (configuration not stated), the outcome in the data set with Staphylococcus aureus, in the data set on Escherichia coli, in the data set on Pseudomonas aeruginosa, with Enterococcus faecium [7] and in the data set with Aspergillus fumigatus was inactive. In addition, the IC50 with THP-1 is over 10 µg/mL; in the data set with Leishmania donovani [2], over 10 µg/mL; with Candida albicans [3] (ATCC 90028, 48 h), 17.1 µg/mL (≈ 58.3 µM); with Cryptococcus neoformans it was 8.3 µg/mL (≈ 28.3 µM); with Trypanosoma brucei it was 4 µg/mL (≈ 13.6 µM); with Leishmania donovani [5] it was 3.4 µg/mL (≈ 11.6 µM). Further, the IC50 with Leishmania donovani [6] was 6.7 µg/mL (≈ 22.8 µM). Besides, the IC90 in [1] was over 10 µg/mL; with Leishmania donovani [2], over 10 µg/mL; with Trypanosoma brucei it was 6.8 µg/mL (≈ 23.2 µM); with Leishmania donovani [5], 8.8 µg/mL (≈ 30 µM); in the data set with Leishmania donovani [6], 9 µg/mL (≈ 30.7 µM). The MIC entry in the data set with Candida albicans [3] was “inactive”. The minimum inhibitory concentration (MIC) against Cryptococcus neoformans is 13.3 µg/mL (≈ 45.3 µM).
